Measured values: ChEMBL document CHEMBL2016433 (Bioorg Med Chem, 2012)
pIC50: −log10 of the molar value. The source made the active and inactive calls.

Columns and labels:
U-937 [1] = test: Cytotoxicity against human U937 cells assessed as induction of cell death at 1 to 100 microM after 24 hrs by trypan blue exclusion method; format: functional, cell-based
U-937 [2] = test: Induction of apoptosis in human U937 cells after 24 hrs by acridine orange staining based microscopy; format: functional, cell-based
In short: (§1)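 U937 cells were treated for 24 h at 37 °C with 1–100 µM compound or vehicle, then stained with acridine orange. Over 600 cells were scored by fluorescence microscopy; apoptosis was defined as uniformly stained nuclei with chromatin condensation or nuclear fragmentation. Mean and SD of at least three determinations.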

U-937 [3] = test: Induction of cell death in human U937 cells assessed at 1 to 100 microM after 24 hrs by trypan blue exclusion method relative to untreated control; format: functional
In short: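 U937 cells (5×10^4 per well) exposed for 24 h at 37 °C, 5% CO₂ to 1 in 10 serial dilutions from 1 to 100 µM in RPMI-1640 with 5% FBS. Compounds came from 20 mM stocks in DMSO or medium. Controls got vehicle at equal amounts. Membrane-permeable cells were counted by trypan blue exclusion in a haemocytometer and expressed as percent. Mean and standard deviation from at least three determinations.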

U-937 [4] = test: Cytostatic against human U937 cells assessed as reduction in absolute number of total cells after 24 hrs by haemocytometry; format: functional, cell-based
In short: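 U937 cells, 5×10^4 per well in RPMI-1640 with 5% FBS, 2 mM L-glutamine and penicillin-streptomycin, were exposed to 1 in 10 serial dilutions from 100 µM to 1 µM (stocks 20 mM in DMSO or medium), or to vehicle, for 24 h at 37 °C in CO₂. Total cells were counted by haemocytometer; mean and SD of at least three determinations.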

PBMC [5] = test: Induction of apoptosis in human PBMC cells assessed as hypodiploid nuclei after 24 hrs by propidium iodide based flow cytometry analysis; format: cell-based
PBMC [6] = test: Induction of apoptosis in human PBMC cells assessed as hypodiploid nuclei at 1 uM after 48 hrs by propidium iodide based flow cytometry analysis (reference value: 4.7 %); format: cell-based
PBMC [7] = test: Induction of apoptosis in human PBMC cells assessed as hypodiploid nuclei at 10 uM after 48 hrs by propidium iodide based flow cytometry analysis (reference value: 4.7 %); format: cell-based
PBMC [8] = test: Induction of apoptosis in human PBMC cells assessed as hypodiploid nuclei at 50 uM after 48 hrs by propidium iodide based flow cytometry analysis (reference value: 4.7 %); format: cell-based
PBMC [9] = test: Induction of apoptosis in human PBMC cells assessed as hypodiploid nuclei at 100 uM after 48 hrs by propidium iodide based flow cytometry analysis (reference value: 4.7 %); format: cell-based
U-937 [10] = test: Induction of apoptosis in human U937 cells assessed as hypodiploid nuclei after 24 hrs by propidium iodide based flow cytometry analysis; format: functional, cell-based
U-937 [11] = test: Induction of apoptosis in human U937 cells assessed as hypodiploid nuclei at 1 uM after 24 hrs by propidium iodide based flow cytometry analysis (reference value: 3.2%); format: functional
U-937 [12] = test: Induction of apoptosis in human U937 cells assessed as hypodiploid nuclei at 10 uM after 24 hrs by propidium iodide based flow cytometry analysis (reference value: 3.2%); format: functional
U-937 [13] = test: Induction of apoptosis in human U937 cells assessed as hypodiploid nuclei at 50 uM after 24 hrs by propidium iodide based flow cytometry analysis (reference value: 3.2%); format: functional
U-937 [14] = test: Induction of apoptosis in human U937 cells assessed as hypodiploid nuclei at 100 uM after 24 hrs by propidium iodide based flow cytometry analysis (reference value: 3.2%); format: functional
MOLT-3 [15] = test: Cytotoxicity against human MOLT3 cells assessed as cell viability after 24 hrs; format: functional, cell-based; settings: MOLT-3, 24 h
MOLT-3 [16] = test: Cytotoxicity against human MOLT3 cells after 24 hrs by trypan blue exclusion assay; format: functional
MOLT-3 [17] = test: Induction of apoptosis in human MOLT3 cells after 24 hrs by acridine orange staining based fluorescence microscopy; format: functional
In short: (§2)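 HeLa, MOLT-3 and THP-1 cells were treated with increasing concentrations for 24 h, then stained with acridine orange and more than 600 cells scored by fluorescence microscopy for condensed or fragmented nuclei. AC30 is the concentration giving 30% apoptotic cells, from a best-fit curve versus log concentration.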

THP-1 [18] = test: Cytotoxicity against human THP1 cells assessed as cell viability after 24 hrs; format: functional, cell-based; settings: THP-1, 24 h
THP-1 [19] = test: Cytotoxicity against human THP1 cells after 24 hrs by trypan blue exclusion assay; format: functional
THP-1 [20] = test: Induction of apoptosis in human THP1 cells after 24 hrs by acridine orange staining based fluorescence microscopy; format: functional; in short: as §2
HT-29 [21] = test: Cytotoxicity against human HT-29 cells assessed as cell viability after 48 hrs; format: functional, cell-based; settings: HT-29, 48 h
In short: (§3)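 HT-29, HepG2 and MCF7 cells were treated in wells with increasing concentrations for 48 h at 37 °C, 5% CO₂. Total cell count was taken by haemocytometer. IC50 is the concentration inhibiting total count by 50%, from a best-fit curve of the value versus log concentration.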

HT-29 [22] = test: Cytotoxicity against human HT-29 cells after 48 hrs by trypan blue exclusion assay; format: functional
In short: (§4)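 Adherent HT-29, HepG2 and MCF7 cells were seeded in 96 wells with increasing concentrations and incubated 48 h at 37 °C, 5% CO₂. Trypan blue exclusion was done directly in the culture wells. CC30 is the concentration giving 30% cytotoxicity, from a best-fit curve versus log concentration.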

HT-29 [23] = test: Cytotoxicity against human HT-29 cells assessed as compound concentration causing 30% reduction in formazan product formation after 48 hrs by MTS assay; format: functional; settings: HT-29, 48 h
In short: (§5)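 HT-29, HepG2 and MCF7 cells were exposed to increasing concentrations for 48 h. MTS reagent was then added directly to the wells, incubated a further 4 h, and absorbance read at 490 nm. MAIC30 is the concentration reducing formazan formation by 30%, from a best-fit curve versus log concentration.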

HepG2 [24] = test: Cytotoxicity against human HepG2 cells assessed as cell viability after 48 hrs; format: functional, cell-based; settings: HepG2, 48 h; in short: as §3
HepG2 [25] = test: Cytotoxicity against human HepG2 cells after 48 hrs by trypan blue exclusion assay; format: functional; in short: as §4
HepG2 [26] = test: Cytotoxicity against human HepG2 cells assessed as compound concentration causing 30% reduction in formazan product formation after 48 hrs by MTS assay; format: functional; settings: HepG2, 48 h; in short: as §5
MCF7 [27] = test: Cytotoxicity against human MCF7 cells assessed as cell viability after 48 hrs; format: functional, cell-based; settings: MCF7, 48 h; in short: as §3
MCF7 [28] = test: Cytotoxicity against human MCF7 cells after 48 hrs by trypan blue exclusion assay; format: functional; in short: as §4
MCF7 [29] = test: Cytotoxicity against human MCF7 cells assessed as compound concentration causing 30% reduction in formazan product formation after 48 hrs by MTS assay; format: functional; settings: MCF7, 48 h; in short: as §5
U-937 [30] = test: Induction of apoptosis in human U937 cells at 100 uM after 24 hrs by acridine orange staining based microscopy; format: functional, cell-based; in short: as §1

CC(=O)OC[C@H]1O[C@@H](SSCc2ccc(CSS[C@@H]3O[C@H](COC(C)=O)[C@@H](OC(C)=O)[C@H](OC(C)=O)[C@H]3OC(C)=O)cc2)[C@H](OC(C)=O)[C@@H](OC(C)=O)[C@@H]1OC(C)=O
Activity (U-937 [1]): Active

CCc1c(CSS[C@@H]2O[C@H](COC(C)=O)[C@@H](OC(C)=O)[C@H](OC(C)=O)[C@H]2OC(C)=O)c(CC)c(CSS[C@@H]2O[C@H](COC(C)=O)[C@@H](OC(C)=O)[C@H](OC(C)=O)[C@H]2OC(C)=O)c(CC)c1CSS[C@@H]1O[C@H](COC(C)=O)[C@@H](OC(C)=O)[C@H](OC(C)=O)[C@H]1OC(C)=O
Activity (U-937 [2]): inactive
Activity (U-937 [1]): Active
Activity (U-937 [3]): 25%

CCc1c(CSS[C@@H]2O[C@H](COC(C)=O)[C@H](OC(C)=O)[C@H](OC(C)=O)[C@H]2OC(C)=O)c(CC)c(CSS[C@@H]2O[C@H](COC(C)=O)[C@H](OC(C)=O)[C@H](OC(C)=O)[C@H]2OC(C)=O)c(CC)c1CSS[C@@H]1O[C@H](COC(C)=O)[C@H](OC(C)=O)[C@H](OC(C)=O)[C@H]1OC(C)=O
Activity (U-937 [4]): Dose-dependent effect
Activity (U-937 [2]): inactive
Activity (U-937 [1]): inactive
Activity (U-937 [3]): 25%

Cc1c(CSS[C@@H]2O[C@H](CO)[C@@H](O)[C@H](O)[C@H]2O)c(C)c(CSS[C@@H]2O[C@H](CO)[C@@H](O)[C@H](O)[C@H]2O)c(C)c1CSS[C@@H]1O[C@H](CO)[C@@H](O)[C@H](O)[C@H]1O
Activity (U-937 [2]): inactive
Activity (U-937 [1]): Active
Activity (U-937 [3]): 25%

CC(=O)OC[C@H]1O[C@@H](SSCc2cc(CSS[C@@H]3O[C@H](COC(C)=O)[C@@H](OC(C)=O)[C@H](OC(C)=O)[C@H]3OC(C)=O)cc(CSS[C@@H]3O[C@H](COC(C)=O)[C@@H](OC(C)=O)[C@H](OC(C)=O)[C@H]3OC(C)=O)c2)[C@H](OC(C)=O)[C@@H](OC(C)=O)[C@@H]1OC(C)=O
Activity (U-937 [4]): Dose-dependent effect
Activity (U-937 [2]): inactive
Activity (U-937 [1]): inactive
Activity (U-937 [3]): 25%

CC(=O)OC[C@H]1O[C@@H](SSCc2c(C)c(CSS[C@@H]3O[C@H](COC(C)=O)[C@@H](OC(C)=O)[C@H](OC(C)=O)[C@H]3OC(C)=O)c(C)c(CSS[C@@H]3O[C@H](COC(C)=O)[C@@H](OC(C)=O)[C@H](OC(C)=O)[C@H]3OC(C)=O)c2C)[C@H](OC(C)=O)[C@@H](OC(C)=O)[C@@H]1OC(C)=O
Activity (U-937 [2]): inactive
Activity (U-937 [1]): Active
Activity (U-937 [3]): 25%

CCc1c(CSS[C@@H]2O[C@H](CO)[C@@H](O)[C@H](O)[C@H]2O)c(CC)c(CSS[C@@H]2O[C@H](CO)[C@@H](O)[C@H](O)[C@H]2O)c(CC)c1CSS[C@@H]1O[C@H](CO)[C@@H](O)[C@H](O)[C@H]1O
Activity (U-937 [2]): inactive
Activity (U-937 [1]): Active
Activity (U-937 [3]): 25%

CC(=O)OC[C@H]1O[C@@H](SSCc2cccc(CSS[C@@H]3O[C@H](COC(C)=O)[C@H](OC(C)=O)[C@H](OC(C)=O)[C@H]3OC(C)=O)c2)[C@H](OC(C)=O)[C@@H](OC(C)=O)[C@H]1OC(C)=O
Activity (U-937 [4]): Active
Activity (U-937 [2]): Active
Activity (PBMC [5]): Non-toxic
Activity (PBMC [6]): 4.9%
Activity (PBMC [7]): 7.4%
Activity (PBMC [8]): 30.9%
Activity (PBMC [9]): 31.2%
Activity (U-937 [10]): Dose-dependent effect
Activity (U-937 [11]): 3.1%
Activity (U-937 [12]): 4.2%
Activity (U-937 [13]): 51%
Activity (U-937 [14]): 91.2%
pIC50 (MOLT-3 [15]): < 4.00
CC30 (MOLT-3 [16]): 54 µM
AC30 (MOLT-3 [17]): 15 µM
pIC50 (THP-1 [18]): < 4.00
CC30 (THP-1 [19]): >100 µM
AC30 (THP-1 [20]): 92 µM
pIC50 (HT-29 [21]): 4.22
CC30 (HT-29 [22]): >100 µM
IC30 (HT-29 [23]): 12 µM
pIC50 (HepG2 [24]): 4.27
CC30 (HepG2 [25]): 77 µM
IC30 (HepG2 [26]): 41 µM
pIC50 (MCF7 [27]): 4.38
CC30 (MCF7 [28]): >100 µM
IC30 (MCF7 [29]): 61 µM
Activity (U-937 [1]): Active
Activity (U-937 [30]): Active

CC(=O)OC[C@H]1O[C@@H](S)[C@H](OC(C)=O)[C@@H](OC(C)=O)[C@H]1OC(C)=O
Activity (U-937 [2]): inactive
pIC50 (MOLT-3 [15]): < 4.00
CC30 (MOLT-3 [16]): >100 µM
AC30 (MOLT-3 [17]): >100 µM
pIC50 (THP-1 [18]): < 4.00
CC30 (THP-1 [19]): >100 µM
AC30 (THP-1 [20]): >100 µM

CC(=O)OC[C@H]1O[C@@H](SSc2cccc(SS[C@@H]3O[C@H](COC(C)=O)[C@@H](OC(C)=O)[C@H](OC(C)=O)[C@H]3OC(C)=O)c2)[C@H](OC(C)=O)[C@@H](OC(C)=O)[C@@H]1OC(C)=O
Activity (U-937 [1]): Active

CC(=O)OC[C@H]1O[C@@H](SSCc2cccc(CSS[C@@H]3O[C@H](COC(C)=O)[C@@H](OC(C)=O)[C@H](OC(C)=O)[C@H]3OC(C)=O)c2)[C@H](OC(C)=O)[C@@H](OC(C)=O)[C@@H]1OC(C)=O
Activity (U-937 [4]): Active
Activity (U-937 [2]): Active
Activity (U-937 [1]): Active
